ChEMBL document CHEMBL4480361, “Design, synthesis, and in vitro biological evaluation of novel benzimidazole tethered allylidenehydrazinylmethylthiazole derivatives as potent inhibitors of Mycobacterium tuberculosis” (Medchemcomm, 2019)
Converted amounts (≈) assume the structure as drawn.

Assays:
[1] = tested on: Mycobacterium tuberculosis; experiment: Antitubercular activity against auto-luminescent Mycobacterium tuberculosis H37Ra measured for 5 days by luminescence assay; type: functional; details: 120 h
Method in brief: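 Unmarked autoluminescent H37Ra homogenised with glass beads, grown in 7H9 with 0.05% Tween 80 and 10% OADC to OD600 0.3–0.5. At 2 million RLU, diluted to 2000–4000 RLU in Tween-free 7H9. Compounds tested in 3-fold steps from […] μg mL⁻¹, with DMSO and rifampicin (10, 1, 0.1 μg mL⁻¹) controls. RLU read daily for 5 days. MIClux is the lowest concentration giving RLUdrug/RLUDMSO below 10%.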

[2] = tested on: MDCK; experiment: Cytotoxicity against MDCK cells assessed as reduction in cell viability after 72 hrs by CCK-8 assay; type: cell-based; details: Canis lupus familiaris
[3] = tested on: Mycobacterium tuberculosis; experiment: Antitubercular activity against Mycobacterium tuberculosis H37Ra measured for 5 days by resazurin dye-based assay; type: functional; details: 120 h

Cc1ccc(/C=C/C(=N/Nc2nc(C)cs2)c2nc3ccccc3[nH]2)cc1
MIC90 [1]: 10 µg/mL (≈ 26.8 µM)

NC(=S)N/N=C(/C=C/c1cccc2[nH]ccc12)c1nc2ccccc2[nH]1
MIC90 [1]: 5 µg/mL (≈ 13.9 µM) | IC50 [2]: 0.91 µg/mL (≈ 2.52 µM)

Cc1csc(N/N=C(/C=C/c2ccc(OC(F)(F)F)cc2)c2nc3ccccc3[nH]2)n1
MIC90 [1]: 10 µg/mL (≈ 22.6 µM)

NC(=S)N/N=C(/C=C/c1ccc(OC(F)(F)F)cc1)c1nc2ccccc2[nH]1
MIC90 [1]: 5 µg/mL (≈ 12.3 µM) | IC50 [2]: 0.34 µg/mL (≈ 0.839 µM)

Cc1csc(N/N=C(/C=C/c2ccccc2)c2nc3ccccc3[nH]2)n1
MIC90 [1]: 4 µg/mL (≈ 11.1 µM) | IC50 [2]: 2.9 µg/mL (≈ 8.07 µM)

CO[C@H]1/C=C/O[C@@]2(C)Oc3c(C)c(O)c4c(O)c(c(/C=N/N5CCN(C)CC5)c(O)c4c3C2=O)NC(=O)/C(C)=C\C=C\[C@H](C)[C@H](O)[C@@H](C)[C@@H](O)[C@@H](C)[C@H](OC(C)=O)[C@@H]1C [RIFAMPIN]
MIC90 [1]: 0.25 µg/mL (≈ 0.304 µM)

Cc1csc(N/N=C(/C=C/c2ccc(F)cc2)c2nc3ccccc3[nH]2)n1
MIC90 [1]: 5 µg/mL (≈ 13.2 µM)

NC(=S)N/N=C(/C=C/c1ccc(F)cc1)c1nc2ccccc2[nH]1
MIC90 [1]: 2.5 µg/mL (≈ 7.37 µM) | IC50 [2]: 1.6 µg/mL (≈ 4.71 µM)

Cc1cc(/C=C/C(=N/NC(N)=S)c2nc3ccccc3[nH]2)ccc1F
MIC90 [1]: 4 µg/mL (≈ 11.3 µM) | IC50 [2]: 1.6 µg/mL (≈ 4.53 µM)

COc1ccc(/C=C/C(=N/NC(N)=S)c2nc3ccccc3[nH]2)cc1
MIC90 [1]: 10 µg/mL (≈ 28.5 µM)

CCNC(=O)Nc1nc2cc(-c3cccnc3)cc(-c3ccccn3)c2[nH]1
MIC [3]: 0.001 µg/mL (≈ 0.00279 µM)

NC(=S)N/N=C(/C=C/c1ccc(Cl)c(F)c1)c1nc2ccccc2[nH]1
MIC90 [1]: 5 µg/mL (≈ 13.4 µM) | IC50 [2]: 1.5 µg/mL (≈ 4.01 µM)

CCN(CC)c1ccc(/C=C/C(=N/NC(N)=S)c2nc3ccccc3[nH]2)cc1
MIC90 [1]: 10 µg/mL (≈ 25.5 µM)

CCN(CC)c1ccc(/C=C/C(=N/Nc2nc(C)cs2)c2nc3ccccc3[nH]2)cc1
MIC90 [1]: 2.5 µg/mL (≈ 5.81 µM) | IC50 [2]: > 30 µg/mL

COc1cc(OC)c(/C=C/C(=N/Nc2nc(C)cs2)c2nc3ccccc3[nH]2)c(OC)c1
MIC90 [1]: > 50 µg/mL

Cc1csc(N/N=C(/C=C/c2ccc(Cl)c(F)c2)c2nc3ccccc3[nH]2)n1
MIC90 [1]: 10 µg/mL (≈ 24.3 µM)

COc1ccc(/C=C/C(=N/Nc2nc(C)cs2)c2nc3ccccc3[nH]2)cc1
MIC90 [1]: 10 µg/mL (≈ 25.7 µM) | IC50 [2]: 1.9 µg/mL (≈ 4.88 µM)

COc1cccc(/C=C/C(=N/NC(N)=S)c2nc3ccccc3[nH]2)c1OC
MIC90 [1]: 5 µg/mL (≈ 13.1 µM) | IC50 [2]: 3.9 µg/mL (≈ 10.2 µM)

Cc1csc(N/N=C(/C=C/c2cc(F)cc(F)c2)c2nc3ccccc3[nH]2)n1
MIC90 [1]: 10 µg/mL (≈ 25.3 µM)

NC(=S)N/N=C(/C=C/c1ccc(Br)cc1)c1nc2ccccc2[nH]1
MIC90 [1]: 4 µg/mL (≈ 9.99 µM) | IC50 [2]: 2.6 µg/mL (≈ 6.5 µM)

Cc1csc(N/N=C(/C=C/c2cccc3[nH]ccc23)c2nc3ccccc3[nH]2)n1
MIC90 [1]: 10 µg/mL (≈ 25.1 µM)

Cc1csc(N/N=C(/C=C/c2ccc(Br)cc2)c2nc3ccccc3[nH]2)n1
MIC90 [1]: 10 µg/mL (≈ 22.8 µM)

NC(=S)N/N=C(/C=C/c1cc(F)cc(F)c1)c1nc2ccccc2[nH]1
MIC90 [1]: 5 µg/mL (≈ 14 µM) | IC50 [2]: 1.6 µg/mL (≈ 4.48 µM)

Cc1csc(N/N=C(/C=C/c2ccc(F)c(C)c2)c2nc3ccccc3[nH]2)n1
MIC90 [1]: 10 µg/mL (≈ 25.5 µM)

NC(=S)N/N=C(/C=C/c1ccccc1)c1nc2ccccc2[nH]1
MIC90 [1]: 5 µg/mL (≈ 15.6 µM) | IC50 [2]: 3.4 µg/mL (≈ 10.6 µM)

Cc1csc(N/N=C(/C=C/c2ccc[nH]2)c2nc3ccccc3[nH]2)n1
MIC90 [1]: 100 µg/mL (≈ 287 µM)

NC(=S)N/N=C(/C=C/c1ccc[nH]1)c1nc2ccccc2[nH]1
MIC90 [1]: 100 µg/mL (≈ 322 µM)

COc1cc(OC)c(/C=C/C(=N/NC(N)=S)c2nc3ccccc3[nH]2)c(OC)c1
MIC90 [1]: > 50 µg/mL

Cc1ccc(/C=C/C(=N/NC(N)=S)c2nc3ccccc3[nH]2)cc1
MIC90 [1]: 5 µg/mL (≈ 14.9 µM) | IC50 [2]: 3.7 µg/mL (≈ 11 µM)

COc1cccc(/C=C/C(=N/Nc2nc(C)cs2)c2nc3ccccc3[nH]2)c1OC
MIC90 [1]: 10 µg/mL (≈ 23.8 µM)
